# Test results from ChEMBL document CHEMBL5034006, “Lead Optimization of 3,5-Disubstituted-7-Azaindoles for the Treatment of Human African Trypanosomiasis” (J Med Chem, 2021).
# What was measured:
# [1] = Intrinsic clearance in human liver microsomes assessed per mg protein by LC-MS/MS analysis; assay type: ADME, Microsome
# [2] = Intrinsic clearance in rat hepatocytes assessed per million cells by LC-MS/MS analysis; assay type: ADME, cell-based, Hepatocyte
# [3] = Half life in mouse plasma; assay type: ADME, cell-free
# [4] = Half life in mouse liver microsomes; assay type: ADME, Microsome
# [5] = Cmax in Balb/c mouse at 10 mg/kg, ip measured after 1 hr by LC-MS/MS analysis; assay type: ADME, organism-based; design: route intraperitoneal, dose 10 mg/kg, time 1 hrs; details: in vivo
# Outline: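 BALB/c mice (n=3) received a single 10 mg/kg intraperitoneal dose. Retro-orbital blood samples were taken at 0.083, 0.25, 0.5, 1, 2, 4, 8 and 24 h post-dose, and plasma levels were quantified by LC-MS-MS. Cmax is the mean of the three animals, read from the plasma concentration–time profile.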
# [6] = Tmax in Balb/c mouse at 10 mg/kg, ip by LC-MS/MS analysis; assay type: ADME, organism-based; details: in vivo
# Outline: (§1)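 BALB/c mice, n=3, single 10 mg/kg intraperitoneal dose. Blood (50 μL) taken by retro-orbital bleed at 0.083, 0.25, 0.5, 1, 2, 4, 8 and 24 h post-dose. Plasma levels measured by LC-MS-MS. Brain and plasma levels from sparse sampling at 0.5 and 4 h; LLOQ 9.77 ng/mL.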
# [7] = Drug level in Balb/c mouse brain at 10 mg/kg, ip measured after 0.5 hrs by LC-MS/MS analysis; assay type: ADME, organism-based; details: in vivo, BLD = below limit of detection; outline: as §1
# [8] = Permeability in human Caco2 cells; assay type: ADME, cell-based; details: caco-2
CLint [1] [µL/min/mg],Structure (SMILES),also measured
210,Cc1c(-c2cnn(C)c2)cnc2[nH]cc(-c3cccc(C#N)c3)c12,–
300,Cn1cc(-c2c[nH]c3ncc(-c4cccc(C#N)c4)cc23)cn1,–
15,Cn1cc(Nc2cnc3[nH]cc(-c4cccc(C#N)c4)c3c2)cn1,–
31,N#Cc1cccc(-c2c[nH]c3ncc(-c4cncnc4)cc23)c1,–
42,N#Cc1cccc(-c2n[nH]c3ncc(-c4cnn(C5CCOCC5)c4)cc23)c1,–
> 300,Cn1cc(-c2cnc3[nH]ccc3c2)cn1,–
250,Cc1nn(C)cc1-c1cnc2[nH]cc(-c3cccc(C#N)c3)c2c1,–
< 3,c1nc2[nH]cc(C3CCCNC3)c2cc1-c1cnn(C2CCOCC2)c1 (configuration not stated),–
44,CN1CCN(c2cnc3[nH]cc(-c4cccc(C#N)c4)c3c2)CC1,–
300,Cc1nn(C)c(C)c1-c1cnc2[nH]cc(-c3cccc(C#N)c3)c2c1,–
94,CC(C)(C)OC(=O)N1CCN(c2cnc3[nH]cc(-c4cccc(C#N)c4)c3c2)CC1,–
3,Cn1cc(-c2cnc3[nH]cc(C4CCNCC4)c3c2)cn1,–
200,Cn1cc(-c2cnc3[nH]cc(-c4ccccc4)c3c2)cn1,–
82,CN1CCCN(c2cnc3[nH]cc(-c4cccc(C#N)c4)c3c2)CC1,–
190,Cn1cc(-c2ccc3[nH]cc(-c4cccc(C#N)c4)c3c2)cn1,–
57,Cn1cc(-c2cnc3[nH]cc(-c4ccc(Cl)cc4)c3c2)cn1,–
64,Cn1cc(-c2cnc3[nH]cc(-c4ccc(F)c(C#N)c4)c3c2)cn1,–
> 300,Cn1cc(-c2cnc3[nH]cc(C4CCCN(C(=O)OC(C)(C)C)C4)c3c2)cn1 (configuration not stated),–
30,CS(=O)(=O)c1ccc(-c2cnc3[nH]cc(-c4cccc(C#N)c4)c3c2)cc1,–
15,Cc1ccc(S(=O)(=O)n2cc(-c3cccc(C#N)c3)c3cc(-c4cnn(C)c4)cnc32)cc1,–

CLint [1] [µL/min/mg],Structure (SMILES),also measured
17,CN1CCC(n2cc(-c3cnc4[nH]cc(-c5cccc(C#N)c5)c4c3)cn2)CC1,–
180,Cn1cc(-c2cnc3c(c2)c(-c2cccc(C#N)c2)cn3C)cn1,–
39,Cn1cc(-c2cnc3[nH]cc(-c4ccncc4)c3c2)cn1,–
150,Cn1cc(-c2cnc3[nH]cc(-c4ccccc4F)c3c2)cn1,–
32,CS(=O)(=O)N1CCN(c2cnc3[nH]cc(-c4cccc(C#N)c4)c3c2)CC1,–
90,Cn1cc(-c2cnc3[nH]cc(-c4ccc(F)c(F)c4)c3c2)cn1,–
91,Cn1cc(-c2cnc3[nH]cc(-c4cc(F)cc(C#N)c4)c3c2)cn1,–
300,N#Cc1cccc(-c2c[nH]c3ncc(N4CCCCC4)cc23)c1,–
180,Cn1cc(-c2cnc3[nH]cc(C4CCN(C(=O)OC(C)(C)C)C4)c3c2)cn1 (configuration not stated),–
14,Cn1cc(-c2cnc3[nH]cc(-c4cccc([N+](=O)[O-])c4)c3c2)cn1,–
< 3,Cn1cc(-c2cnc3[nH]cc(C4CCCNC4)c3c2)cn1 (configuration not stated),–
33,CS(=O)(=O)c1ccc(Nc2cnc3[nH]cc(-c4cccc(C#N)c4)c3c2)cc1,–
14,Cn1cc(-c2cnc3[nH]cc(-c4ccc(C(N)=O)cc4)c3c2)cn1,–
130,Cc1ccc(-c2c[nH]c3ncc(-c4cnn(C)c4)cc23)cc1,–
200,Cn1cc(-c2cnc3[nH]cc(-c4ccccc4C#N)c3c2)cn1,–
51,Cn1cc(-c2cnc3[nH]cc(-c4ccc(C#N)cc4)c3c2)cn1,–
290,Cn1cc(-c2cnc3[nH]cc(-c4cccc(N)c4)c3c2)cn1,–
300,Cn1cc(-c2cnc3[nH]cc(-c4ccc5[nH]ccc5c4)c3c2)cn1,–
46,N#Cc1cccc(-c2c[nH]c3ncc(-c4cnn(C5CCOCC5)c4)cc23)c1,–
130,Cn1cc(-c2cnc3occ(-c4cccc(C#N)c4)c3c2)cn1,–

CLint [1] [µL/min/mg],Structure (SMILES),also measured
190,Cn1cc(-c2cnc3[nH]cc(-c4cccc(C#N)c4)c3c2)cn1,–
290,N#Cc1cccc(-c2c[nH]c3ncc(-c4cn[nH]c4)cc23)c1,–
130,Cn1cc(-c2cnc3[nH]cc(-c4ccc(F)cc4)c3c2)cn1,–
29,c1cc(-c2c[nH]c3ncc(-c4cnn(C5CCOCC5)c4)cc23)ccn1,–
91,CC(C)(C)OC(=O)N1CCC(n2cc(-c3cnc4[nH]cc(-c5cccc(C#N)c5)c4c3)cn2)CC1,–
51,Cn1cc(-c2cnc3[nH]cc(-c4ccc(Cl)c(Cl)c4)c3c2)cn1,–
190,Cn1cc(-c2cnc3[nH]cc(-c4ccnc(C#N)c4)c3c2)cn1,–
150,Cn1cc(-c2cnc3[nH]cc(-c4cncc(C#N)c4)c3c2)cn1,–
90,Cn1cc(-c2cnc3[nH]cc(-c4cccnc4)c3c2)cn1,–
50,Cn1cc(-c2cnc3[nH]cc(-c4ccc(O)cc4)c3c2)cn1,–
88,Cn1cc(-c2cnc3[nH]cc(-c4ccc5nonc5c4)c3c2)cn1,–
180,COc1ccc(-c2c[nH]c3ncc(-c4cnn(C)c4)cc23)cc1,–
> 300,COc1cccc(-c2c[nH]c3ncc(-c4cnn(C)c4)cc23)c1,–
110,Cn1cc(-c2cnc3[nH]cc(-c4cccc(F)c4)c3c2)cn1,–
160,N#Cc1cccc(-c2c[nH]c3ncc(-c4ccncc4)cc23)c1,–
50,N#Cc1cccc(-c2c[nH]c3ncc(N4CCCC4)cc23)c1,–
< 3,Cn1cc(-c2cnc3[nH]cc(-c4ccc(C(=O)O)cc4)c3c2)cn1,–
300,Cn1cc(-c2cnc3[nH]cc(C4CCN(C(=O)OC(C)(C)C)CC4)c3c2)cn1,–

Structure (SMILES),CLint [1] [µL/min/mg],also measured
N#Cc1cccc(-c2c[nH]c3ncc(-c4cnn(C5CCNCC5)c4)cc23)c1,< 3,CLH [2]: 19 µL/min; t1/2 [3]: > 2 h; t1/2 [4]: 0.567 h; Cmax [5]: 4413.3 ng/mL; Tmax [6]: 1 h; Drug uptake [7]: Bld; permeability [8]: Permeable
Cn1cc(-c2cnc3[nH]cc(C4CCNC4)c3c2)cn1 (configuration not stated),< 3,–
